Tests used:
Format in all cases: functional
Mus musculus [1] = test: The effect on electroshock protection in mice following oral administration
Procedure, shortened: (§1)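 Observed at 0.5, 2, 5 and 24 h for ataxia (abnormal gait/imprecise movement), pupil diameter (dissecting microscope, 20×, micrometer), excitement (spontaneous running/jumping) and electroshock protection (corneal electrodes at 2 and 5 h). ED50 by Thompson method.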

Mus musculus [2] = test: Effect on pupil dilation was measured in mice upon oral administration; procedure, shortened: as §1
Mus musculus [3] = test: The effect on excitement was measured in mice following oral administration; procedure, shortened: as §1
Mus musculus [4] = test: Antidepressant activity by determining the decreased exploratory activity in mice upon oral administration
Procedure, shortened: (§2)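 Mice given test drug orally; 30 min later challenged with tetrabenazine (methanesulfonate) 32 mg/kg ip in 0.05 M KCl pH 2.0. Scored 1 h after test drug for exploratory activity and ptosis; ptosis antagonism = lid closure <50% in both eyes exactly 2 s after placing mouse facing observer. ED50 calculated by Thompson method.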

Mus musculus [5] = test: Antidepressant activity by determining the reversal of tetrabenazine-induced ptosis upon oral administration; procedure, shortened: as §2
Mus musculus [6] = test: The effect on ataxia in mice following oral administration; procedure, shortened: as §1
Mus musculus [7] = test: The effect on 24-hour mortality in mice following oral administration
Mus musculus [8] = test: Compound was tested for antidepressant activity by determining the decreased exploratory activity in mice upon oral administration; 20-36; procedure, shortened: as §2
Mus musculus [9] = test: Compound was tested for antidepressant activity by determining the reversal of tetrabenazine-induced ptosis upon oral administration; 3.0-73; procedure, shortened: as §2
Mus musculus [10] = test: Compound was tested for antidepressant activity by determining the decreased exploratory activity in mice upon oral administration; procedure, shortened: as §2
Mus musculus [11] = test: Compound was tested for antidepressant activity by determining the reversal of tetrabenazine-induced ptosis upon oral administration; 5.8-15.6; procedure, shortened: as §2
Mus musculus [12] = test: Compound was tested for antidepressant activity by determining the decreased exploratory activity in mice upon oral administration; 39-238; procedure, shortened: as §2
Mus musculus [13] = test: Compound was tested for antidepressant activity by determining the reversal of tetrabenazine-induced ptosis upon oral administration; 26-122; procedure, shortened: as §2
Mus musculus [14] = test: Compound was tested for antidepressant activity by determining the reversal of tetrabenazine-induced ptosis upon oral administration; 37-170; procedure, shortened: as §2
Mus musculus [15] = test: Compound was tested for antidepressant activity by determining the reversal of tetrabenazine-induced ptosis upon oral administration; 10-57; procedure, shortened: as §2
Mus musculus [16] = test: Compound was tested for antidepressant activity by determining the decreased exploratory activity in mice upon oral administration; 22-53; procedure, shortened: as §2
Mus musculus [17] = test: Compound was tested for antidepressant activity by determining the decreased exploratory activity in mice upon oral administration; 2.6-28; procedure, shortened: as §2
Mus musculus [18] = test: Compound was tested for antidepressant activity by determining the reversal of tetrabenazine-induced ptosis upon oral administration; 48-203; procedure, shortened: as §2
Mus musculus [19] = test: compound was tested for antidepressant activity by determining the decreased exploratory activity in mice upon oral administration; […]
Procedure, shortened: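 Mice got the test drug, then 30 min later tetrabenazine (as methanesulfonate) 32 mg/kg ip, dissolved in 0.20 mL of 0.05 M KCl at pH 2.0. One hour after test drug (30 min after tetrabenazine), animals were scored for exploratory activity and ptosis. Reversal of the tetrabenazine-induced decrease in exploration was the read-out.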

Mus musculus [20] = test: Compound was tested for antidepressant activity by determining the reversal of tetrabenazine-induced ptosis upon oral administration; 11-29; procedure, shortened: as §2
Mus musculus [21] = test: Compound was tested for antidepressant activity by determining the decreased exploratory activity in mice upon oral administration; 8-58; procedure, shortened: as §2
Mus musculus [22] = test: Compound was tested for antidepressant activity by determining the reversal of tetrabenazine-induced ptosis upon oral administration; 6-20; procedure, shortened: as §2
Mus musculus [23] = test: Compound was tested for antidepressant activity by determining the decreased exploratory activity in mice upon oral administration; 0.4-1.1; procedure, shortened: as §2
Mus musculus [24] = test: Compound was tested for antidepressant activity by determining the reversal of tetrabenazine-induced ptosis upon oral administration; 0.17-0.37; procedure, shortened: as §2

Row | SMILES | ED50 (Mus musculus [1]) | ED50 (Mus musculus [2]) | ED50 (Mus musculus [3]) | ED50 (Mus musculus [4]) | ED50 (Mus musculus [5]) | ED50 (Mus musculus [6]) | ED50 (Mus musculus [7]) | other results
1 | CC(=O)N1Cc2ccccc2/C(=N\CCN(C)C)c2ccccc21 | > 324 mg/kg | 200 mg/kg | > 324 mg/kg | > 125 mg/kg | > 125 mg/kg | 100 mg/kg | > 324 mg/kg | –
2 | CN(C)CCCN=C(c1ccccc1)c1ccccc1 | > 324 mg/kg | > 324 mg/kg | > 324 mg/kg | > 125 mg/kg | > 125 mg/kg | 60 mg/kg | 200 mg/kg | –
3 | CN(C)CC/N=C1\c2ccccc2CSc2ccccc21 | > 324 mg/kg | 20 mg/kg | > 324 mg/kg | – | – | 20 mg/kg | 60 mg/kg | ED50 (Mus musculus [8]): 27 mg/kg; ED50 (Mus musculus [9]): 47 mg/kg
4 | CCN(CC)CCN=C1c2ccccc2CCc2ccccc21 | 200 mg/kg | 36 mg/kg | > 324 mg/kg | 36 mg/kg | > 125 mg/kg | 20 mg/kg | 60 mg/kg | –
5 | CN(C)CCCN=c1c2ccccc2ccc2ccccc12 | > 324 mg/kg | 7 mg/kg | 36 mg/kg | – | – | 20 mg/kg | – | ED50 (Mus musculus [10]): > 125 mg/kg; ED50 (Mus musculus [11]): 9.5 mg/kg
6 | NCCCNC1c2ccccc2CCc2ccccc21 | > 324 mg/kg | 60 mg/kg | > 324 mg/kg | – | > 125 mg/kg | 60 mg/kg | 200 mg/kg | ED50 (Mus musculus [10]): > 125 mg/kg
7 | CN(C)CCC/N=C1\c2ccccc2CN(C)c2ccccc21 | > 324 mg/kg | 100 mg/kg | > 324 mg/kg | – | – | 200 mg/kg | 20 mg/kg | ED50 (Mus musculus [12]): 96 mg/kg; ED50 (Mus musculus [13]): 56 mg/kg
8 | CN(C)CCN=C1c2ccccc2C(C)(C)c2ccccc21 | > 324 mg/kg | > 324 mg/kg | > 324 mg/kg | > 125 mg/kg | > 125 mg/kg | 36 mg/kg | 200 mg/kg | –
9 | c1ccc2c(c1)C(=NCCN1CCOCC1)c1ccccc1C1CC21 (stereo unspecified) | > 324 mg/kg | > 324 mg/kg | > 324 mg/kg | > 125 mg/kg | – | 200 mg/kg | > 324 mg/kg | ED50 (Mus musculus [14]): 79 mg/kg
10 | c1ccc2c(c1)C(=NCCN1CCCC1)c1ccccc1C1CC21 (stereo unspecified) | 200 mg/kg | 7 mg/kg | > 324 mg/kg | > 125 mg/kg | > 125 mg/kg | 60 mg/kg | 300 mg/kg | –
11 | CN(C)CCCN=C1c2ccccc2CCc2ccccc21 | > 324 mg/kg | 20 mg/kg | > 324 mg/kg | – | – | 60 mg/kg | 36 mg/kg | ED50 (Mus musculus [15]): 24 mg/kg; ED50 (Mus musculus [16]): 34 mg/kg
12 | CN(C)CCN=C1c2ccccc2C2C(c3ccccc31)C2(Cl)Cl (stereo unspecified) | > 324 mg/kg | > 324 mg/kg | > 324 mg/kg | > 125 mg/kg | > 125 mg/kg | 200 mg/kg | > 324 mg/kg | –
13 | CN(C)CCCN=c1c2ccccc2oc2ccccc12 | > 324 mg/kg | > 324 mg/kg | > 324 mg/kg | > 125 mg/kg | > 125 mg/kg | 60 mg/kg | 300 mg/kg | –
14 | CNCCN=C1c2ccccc2CCc2ccccc21 | > 324 mg/kg | 60 mg/kg | > 324 mg/kg | – | < 5 mg/kg | 36 mg/kg | 200 mg/kg | ED50 (Mus musculus [17]): 8.5 mg/kg
15 | CN(C)CCC/N=C1\c2ccccc2CS(=O)(=O)c2ccccc21 | > 324 mg/kg | 20 mg/kg | > 324 mg/kg | > 125 mg/kg | > 125 mg/kg | 200 mg/kg | 20 mg/kg | –
16 | CN(C)CCC/N=C1\c2ccccc2CSc2ccccc21 | > 324 mg/kg | 60 mg/kg | > 324 mg/kg | 81 mg/kg | > 81 mg/kg | 60 mg/kg | 60 mg/kg | –
17 | CN(C)CCC/N=C1\c2ccccc2COc2ccccc21 | > 324 mg/kg | 20 mg/kg | > 324 mg/kg | > 125 mg/kg | – | 20 mg/kg | 200 mg/kg | ED50 (Mus musculus [18]): 99 mg/kg
18 | CN(C)CCN=C1c2ccccc2C2C(Cl)C2c2ccccc21 (stereo unspecified) | > 324 mg/kg | 200 mg/kg | > 324 mg/kg | > 125 mg/kg | > 125 mg/kg | 200 mg/kg | > 324 mg/kg | –
19 | NCCN=C1c2ccccc2CCc2ccccc21 | 200 mg/kg | 200 mg/kg | > 324 mg/kg | – | – | 100 mg/kg | 200 mg/kg | ED50 (Mus musculus [19]): 56 mg/kg; ED50 (Mus musculus [20]): 18 mg/kg
20 | CN(C)CCN=c1c2ccccc2sc2ccccc12 | > 324 mg/kg | 36 mg/kg | > 324 mg/kg | – | – | 60 mg/kg | 300 mg/kg | ED50 (Mus musculus [21]): 22 mg/kg; ED50 (Mus musculus [22]): 11 mg/kg
21 | CN(C)CCN=C(c1ccccc1)c1ccccc1 | > 200 mg/kg | > 324 mg/kg | > 324 mg/kg | > 81 mg/kg | > 81 mg/kg | 36 mg/kg | > 324 mg/kg | –
22 | CN(C)CCN=C1c2ccccc2C2CC2c2ccccc21 (stereo unspecified) | > 324 mg/kg | 20 mg/kg | 60 mg/kg | – | – | 20 mg/kg | > 324 mg/kg | ED50 (Mus musculus [23]): 0.7 mg/kg; ED50 (Mus musculus [24]): 0.25 mg/kg
23 | CCNCCN=C1c2ccccc2CCc2ccccc21 | 60 mg/kg | 20 mg/kg | > 324 mg/kg | > 125 mg/kg | > 125 mg/kg | 20 mg/kg | 36 mg/kg | –
24 | CN(C)CCNC1c2ccccc2CCc2ccccc21 | 60 mg/kg | 20 mg/kg | > 324 mg/kg | – | > 125 mg/kg | 20 mg/kg | 200 mg/kg | ED50 (Mus musculus [10]): > 125 mg/kg
25 | CN(C)CCC=C1c2ccccc2COc2ccccc21 [DOXEPIN] | 62 mg/kg | 56 mg/kg | > 324 mg/kg | – | 5.9 mg/kg | 23 mg/kg | 232 mg/kg | ED50 (Mus musculus [10]): 27 mg/kg
26 | CN(C)CCCN1c2ccccc2CCc2ccccc21 [IMIPRAMINE] | 209 mg/kg | 198 mg/kg | > 324 mg/kg | – | 0.9 mg/kg | 62 mg/kg | 305 mg/kg | ED50 (Mus musculus [10]): 2.2 mg/kg

Reference: ChEMBL document CHEMBL1121802, “Imine analogues of tricyclic antidepressants” (1981)
